Compound activity: PubChem BioAssay, Broad Institute
Compounds with a hit are over-represented: about 3% of the library has one in this group of screens.
Cneo AK release – Cryptococcus neoformans lysis via adenylate kinase release | lysis activity, % at 15 µM | C. neoformans lysis, adenylate kinase release luminescence, 4 h; normalised: neutral wells 0, clomiphene wells 100 | hit rate 0.2% among 360,000;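 active = mean lysis activity across replicates of at least 80%, whatever share of replicates individually reach that level; inactive = mean lysis activity below 80%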
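Assay system: Cryptococcus neoformans yeast cells / Dosing: single-point compound dose / Timing: 4 h at 37 °C static, read 1 h later / Measured by: luminescence of released adenylate kinase using an AK detection reagent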
SIRT5 inh – sirtuin-5 (human) deacylase inhibition; Q9NXA8; Purified SirT5, succinyl-peptide AMC, trypsin-coupled fluorescence; inhibition, % at 15 µM; hit rate 1.1% among 330,000; AID 652115; in the data active = inhibition above about 15%
Target sequence (Q9NXA8 whole entry, looked up): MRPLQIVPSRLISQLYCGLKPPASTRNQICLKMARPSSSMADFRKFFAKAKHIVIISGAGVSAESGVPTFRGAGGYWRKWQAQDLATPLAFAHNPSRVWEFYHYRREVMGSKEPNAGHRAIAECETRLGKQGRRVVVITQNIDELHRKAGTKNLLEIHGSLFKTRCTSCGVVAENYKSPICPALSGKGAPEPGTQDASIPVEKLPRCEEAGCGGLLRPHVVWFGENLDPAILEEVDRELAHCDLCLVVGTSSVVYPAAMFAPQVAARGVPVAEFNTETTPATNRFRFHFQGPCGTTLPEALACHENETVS
C2C12 statin – suppression of simvastatin myotoxicity; C2C12 myotubes + simvastatin, ATP luminescence, 48 h; scaled: DMSO 0, geranylgeraniol control 100; rescue of ATP level, % at 7.49 µM; hit rate 0.78% among 330,000; AID 602340;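 active = mean ATP rescue above about 67%, or every replicate alone reaching that limit, limit read from the data, passing the limit was not always enough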;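 note: myotubes were challenged with 10 µM simvastatin during compound exposure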
Ecoli rRNA inh – inhibits bacterial ribosomal RNA function over humanized ribosomes; E. coli WT GFP vs humanized-ribosome RFP mutants, fluorescence, 24 h; stronger effect = lower value; DMSO median 0, no signal -100; AID 720706; hit rate 1.6% among 350,000; GFP signal change (wild-type ribosome), % (test concentration not listed);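 active = significant combined selectivity score with lowered wild-type GFP, culture density cut under 30%, mutant RFP and density less affected; inactive = any of these conditions unmet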
PGC1a acetyl inh – PGC1a acetylation modulation, inhibitor mode; U2OS PGC1a acetylation, AlphaScreen anti-acetyl-lysine; with virally co-expressed GCN5 acetyltransferase; AID 651687; inhibition, % at 15.6 µM; hit rate 0.17% among 350,000;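 active = every replicate shows inhibition of at least 40%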
S100A4 MyoIIA – inhibitors of human S100A4 binding to myosin IIA peptide. AID 652163. hit rate 0.14% among 360,000. inhibition, % at 10.7 µM. S100A4/TAMRA-MyoIIA peptide fluorescence polarization. P26447;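 active = mean inhibition of at least 70% across replicates, with every replicate also reaching that level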
Target sequence (P26447 whole entry, looked up): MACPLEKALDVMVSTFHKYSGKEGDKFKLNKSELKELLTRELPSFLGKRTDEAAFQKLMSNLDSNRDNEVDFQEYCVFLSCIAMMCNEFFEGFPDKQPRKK
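Compound dosing: one dose per compound; test system: human S100A4 monomer with TAMRA-labelled myosin IIA peptide; probe or stimulus: TAMRA-labelled myosin IIA heavy-chain peptide probe, 5 nM; medium: HEPES buffer with Ca2+, pH 7.2; schedule: 5 min incubation before reading; benchmarks: neutral control DMSO, positive control TFP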
Numbers stand for hits.

For COc1ccc(C#Cc2ccc3c(c2)[C@H]2[C@H](CCN2C(=O)NC(C)C)[C@H](CO)N3C)cc1 the results were Cneo AK release inactive, SIRT5 inh inactive, C2C12 statin inactive, Ecoli rRNA inh inactive, PGC1a acetyl inh inactive and S100A4 MyoIIA inactive.
For CC(=O)Oc1c(C(C)C)cc(N(C(C)=O)c2ccccc2)cc1C(C)C the results were SIRT5 inh inactive, Ecoli rRNA inh -22 and S100A4 MyoIIA inactive.
Screening CS(=O)(=O)N(Cc1ccc(F)cc1)Cc1nc2ccccc2c(=O)[nH]1 returned Cneo AK release inactive, C2C12 statin 99 and PGC1a acetyl inh inactive.
Cc1ccccc1S(=O)(=O)N1CCCCN2[C@H](CO)[C@@H](c3ccc(-c4ccccc4)cc3)[C@@H]2C1 was read as Cneo AK release inactive, SIRT5 inh 19, PGC1a acetyl inh inactive and S100A4 MyoIIA inactive.
`CCCNC(=O)N(C)C[C@H]1Oc2ncc(-c3ccncc3)cc2C(=O)N([C@@H](C)CO)C[C@@H]1C` gave Cneo AK release inactive, SIRT5 inh inactive, C2C12 statin inactive, Ecoli rRNA inh inactive, PGC1a acetyl inh inactive and S100A4 MyoIIA inactive.
For NC(=O)c1nsc(C(=O)N(c2ccccc2F)C(C(=O)NCc2ccc(F)cc2)c2ccc(O)cc2)c1N (centres undefined) the results were Cneo AK release inactive, SIRT5 inh inactive, C2C12 statin inactive, Ecoli rRNA inh -39.5 and S100A4 MyoIIA inactive.
For COCCNC(=O)[C@@H]1[C@@H](CO)[C@@H]2Cn3c(ccc(-c4ccccc4F)c3=O)[C@@H]2N1C(=O)C1CCCC1 the results were Cneo AK release inactive, SIRT5 inh inactive, C2C12 statin inactive, Ecoli rRNA inh inactive and S100A4 MyoIIA inactive.
Screening O=C(NCC(=O)N(Cc1ccccc1)C(C(=O)NC1CCCCC1)c1ccco1)c1ccco1 (centres undefined) returned Cneo AK release inactive, C2C12 statin 109.6 and PGC1a acetyl inh inactive.
`C[C@@H]1CN([C@@H](C)CO)C(=O)c2cc(NC(=O)Nc3ccc(F)cc3)ccc2O[C@@H]1CN(C)S(=O)(=O)c1ccc(Cl)cc1` gave Cneo AK release inactive, SIRT5 inh 19, C2C12 statin inactive, Ecoli rRNA inh inactive, PGC1a acetyl inh inactive and S100A4 MyoIIA inactive.
For O=C(NCc1ccc(F)cc1)C1CC(=O)N(C2CCCCC2)C1 (centres undefined) the results were Cneo AK release inactive, SIRT5 inh 31.2, C2C12 statin inactive, Ecoli rRNA inh inactive, PGC1a acetyl inh inactive and S100A4 MyoIIA inactive.
Screening C[C@@H]1CCCCO[C@@H](CN(C)C(=O)Nc2ccc(C(F)(F)F)cc2)[C@@H](C)CN([C@H](C)CO)C(=O)c2cc(NC(=O)Nc3ccc(F)cc3)ccc2O1 returned SIRT5 inh inactive, Ecoli rRNA inh inactive, PGC1a acetyl inh inactive and S100A4 MyoIIA inactive.
For O=c1nccc(N/N=C/c2ccccc2)[nH]1 the results were Cneo AK release inactive, SIRT5 inh 24.4, C2C12 statin inactive, Ecoli rRNA inh inactive, PGC1a acetyl inh inactive and S100A4 MyoIIA inactive.
O=C(/C=C/c1ccc([N+](=O)[O-])cc1)NCCc1ccccc1 was read as SIRT5 inh inactive, Ecoli rRNA inh inactive and S100A4 MyoIIA inactive.
CCOC(=O)c1ccccc1NC(=O)c1cccc([N+](=O)[O-])c1 was read as Ecoli rRNA inh inactive, PGC1a acetyl inh inactive and S100A4 MyoIIA inactive.
Screening C[C@@]12C(=O)OC(=O)[C@]1(C)C1CCC2O1 returned Cneo AK release inactive, SIRT5 inh inactive, C2C12 statin inactive, PGC1a acetyl inh 47 and S100A4 MyoIIA inactive.
Screening COCC(=O)Nc1ccc2c(c1)OC[C@@H](C)N(Cc1cccc(F)c1)C[C@H](C)[C@@H](OC)CN(C)C2=O returned Cneo AK release inactive, SIRT5 inh inactive, C2C12 statin inactive, Ecoli rRNA inh inactive, PGC1a acetyl inh inactive and S100A4 MyoIIA inactive.
`O=S(=O)(Nc1ccccc1N1CCOCC1)c1cccs1` gave Cneo AK release inactive, SIRT5 inh inactive, C2C12 statin inactive, Ecoli rRNA inh inactive, PGC1a acetyl inh inactive and S100A4 MyoIIA inactive.
CO[C@H]1CN(C)C(=O)c2ccc(NC(=O)Nc3cc(F)ccc3F)cc2OC[C@@H](C)NC[C@H]1C was read as Cneo AK release inactive, SIRT5 inh inactive, C2C12 statin inactive, Ecoli rRNA inh inactive, PGC1a acetyl inh inactive and S100A4 MyoIIA inactive.
